core dimer inh: HCV core protein dimerization inhibition; inhibition, % at 5 µM; 0.33% of 300,000 active; TR-FRET GST/Flag-core106 dimerization, 1536-well; AID 1899;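 active = inhibition above the mean of all tested compounds plus 3 SD, set per screening campaign, cut at about 45% in these data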
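Test system: GST/Flag-tagged HCV core106 proteins; Medium: KF-containing HEPES buffer, pH 7.45, DTT, CHAPS, BSA; Times: compound-protein-antibody incubation 4 h at 22.5 °C; Detection: TR-FRET 671 and 617 nm emission; Benchmarks: wells lacking GST-core106 and wells with excess unlabelled core106.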
eIF4H inh: inhibitors of RNA binding by human eIF4H | inhibition, % at 35 µM | eIF4H fluorescence polarization binding assay | 0.94% of 290,000 active | Q15056;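 also: calls also rest on retests at 20 µM and on dose response follow-up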
FID counter: displaces DNA intercalator in HCV helicase counter-screen; 0.17% of 290,000 active; inhibition, % at 7.9 µM; DNA fluorescent intercalator displacement, fluorescence; AID 1845; in the data active = inhibition above about 37%;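 also: 0% = vehicle and 100% = reference compound; higher means more ethidium bromide displaced from hairpin DNA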
NS3 helicase inh: blocks Hepatitis C virus NS3 helicase unwinding | 0.56% of 290,000 active | NS3 helicase DNA unwinding, Cy5 molecular beacon fluorescence | inhibition, % at 10.9 µM;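 active = inhibition above the mean of all tested compounds plus 3 SD, set per campaign, cut at about 35% in these data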;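 also: 0% = DMSO wells and 100% = thioflavine S control wells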
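System: Hepatitis C virus NS3 helicase domain fragment enzyme | Reagent: Annealed dual-labelled DNA beacon duplex, ATP-started | Compound dosing: 10.9 µM single point, 0.8% DMSO | Incubation: 1 h reaction at 25 °C, ATP-initiated | Technique: Cy5 fluorescence | Evaluation: Percent inhibition from t60/t0 fluorescence ratio | Benchmarks: Low DMSO, high thioflavine S at 110 µM | Replication: Singlicate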
MLLE-PAM2 inh: blocks PAM2 peptide binding to the PABP1 MLLE domain | inhibition, % at 20 µM | GST-MLLE / FITC-PAM2 fluorescence polarization | 0.36% of 360,000 active; in the data active = inhibition above about 35%, passing the limit was not always enough;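 also: plate controls were DMSO wells with GST-MLLE for no effect and wells lacking GST-MLLE protein for full effect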
PABP FP inh: PABP-poly(A) binding inhibition; P11940; PABP-poly(A) RNA binding, fluorescence polarization; inhibition, % at 35 µM; 1% of 290,000 active; AID 2014;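 also: calls also rest on retests at 20 µM and on dose response follow-up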
* hit, by the source's call; ? = inconclusive; . = not tested or not shown; + = active, no number. Sampled rows, rich in hits. Any-hit rate of the full collection: about 2%. Unless noted, no rule for the calls is given here.

SMILES	core dimer inh	eIF4H inh	FID counter	NS3 helicase inh	MLLE-PAM2 inh	PABP FP inh
N#Cc1cccc(NC(=O)CSc2ccc3c4c(cccc24)C(=O)c2ccccc2-3)c1	66.5*	126.5	0.3	2.3	102.9	119.5
O=C(CN1CCN(Cc2ccccc2Cl)CC1)N/N=C/C=C/c1ccco1	1.5	0.8	-15.3	-11.6	-14.1	-14.3
CCCC(O)(c1ccc(CC)cc1)C(CN1CCOCC1)c1ccccc1 (centres undefined)	.	-0.3	-17.1	-22.6	-8.2	8.1
Cc1ccc(Cc2c(-c3cccc(Cl)c3)nc3c4ccccc4ccn23)cc1	.	.	.	.	-12.3	.
Nc1nc(-c2ccc(-n3nncc3-c3ccco3)cc2)cs1	8.8	2.1	-9.2	-5.6	.	-2.9
CC(C)(C)NC(=O)C(c1cccs1)N(CC1CCCO1)C(=O)c1ccc(-c2ccccc2)[nH]1 (centres undefined)	9.5	+	-29.2	-16.0	1.1	50.5
COc1cccc(N2CCN(Cc3nc4scc(-c5ccccc5)c4c(=O)[nH]3)CC2)c1	2.3	78.6*	-25.2	-12.4	-39.7	69.8*
Cc1cc(C(=O)N/N=C/c2ccc([N+](=O)[O-])o2)c(C)o1	8.0	38.6	-6.4	10.0	16.7	14.3
O=c1[nH]c(-[n+]2ccccc2)c(/C=N/N=C(\[O-])c2ccccc2)s1	-1.6	13.5	-1.6	8.9	21.1	15.8
COc1cc(/C=C2/C(=O)NN(c3ccc(Cl)c(Cl)c3)C2=O)cc([N+](=O)[O-])c1O	10.5	17.9	24.3	-20.2	-101.5	29.3
NC(=O)NN=C1CCC(OCc2ccccc2)CC1CC(=O)O (centres undefined)	.	.	.	.	-8.6	.
CNc1cccc2c1C(=O)c1ccccc1C2=O	-25.3	78.3*	12.1	7.9	41.1*	+
CN(C)c1ccc(S(=O)(=O)N2CCCCC2)cc1NC(=O)CCNC(=O)c1ccccc1Cl	.	.	.	.	-3.6	.
CSc1ccccc1NC(=O)C1(C)CCN1C(=O)Cc1ccc(-c2ccccc2)cc1 (centres undefined)	.	.	.	.	1.1	.
CC(C)NC(=O)C1(C)CCN1C(=O)c1ccc(F)c(Cl)c1 (centres undefined)	.	.	.	.	-1.6	.
CCc1nc2c(OCc3c(C)noc3C)cccn2c1N(C=O)Cc1ccc(OC)cc1	.	.	.	.	0.2	.
CCOC(=O)N1CCC2(CC1)C(C#N)=C(N)Oc1n[nH]c(C)c12	4.5	-5.8	-3.9	-0.2	-5.6	-7.4
c1ccc2c(c1)CCCN2c1nc2ccccc2n2cnnc12	-6.1	80.4*	-11.2	-0.4	-50.9	82.4*
CCOc1cc(Br)cc(/C=N/NC(=O)c2cccnc2)c1O	-1.8	7.5	-18.4	14.2	-50.6	-4.6
COc1cccc(C(=O)N2CCCc3ccccc32)c1OC	.	.	.	.	-4.0	.
CCOC(=O)c1cc2c(ccn2C)n1CC(=O)N(Cc1ccccc1)c1ccccc1	14.4	12.3	-38.2	29.3	40.8*	13.5
O=C(CN1CCN(c2ccccc2)CC1)NC(=O)NCc1ccco1	-13.0	-8.0	-5.6	-1.2	13.1	3.9
CC(Sc1nc(N)cc(=O)[nH]1)C(=O)Nc1ccc(N2CCOCC2)cc1 (centres undefined)	.	.	.	.	-12.5	.
C/C(=N\Nc1ccc(C(F)(F)F)cn1)c1ccncc1	0.8	+	-1.8	16.5	1.7	79.9*
COc1cccc(C2c3[nH]c4ccccc4c3C[C@H]3C(=O)N(c4ccccc4C(=O)NCCCN4CCOCC4)C(=O)N23)c1 (some centres undefined)	-9.2	-1.4	44.7*	-94.2	3.3	-9.7
SMILES	core dimer inh	eIF4H inh	FID counter	NS3 helicase inh	MLLE-PAM2 inh	PABP FP inh
Cc1ccc([N+](=O)[O-])cc1NC(=O)Cc1cccs1	54.1*	37.4	-5.3	23.2	-14.0	-8.7
COCCn1cnnc1SCC(=O)c1ccc(S(=O)(=O)N2CCCC2)cc1	53.6*	-9.1	-5.0	-1.1	5.8	2.3
CC(=Nc1ccc(O)cc1)c1sc2ccccc2c1O	-12.0	?	-16.3	24.9	-31.6	13.8
Cc1cc(Sc2ncnc(N)c2[N+](=O)[O-])ncn1	-0.2	2.9	-5.4	-3.3	45.9*	0.2
CC1=C(C(=O)O)N2C(=O)C(NC(=O)c3ccccc3Cl)C2SC1 (centres undefined)	-2.1	-2.2	-5.5	-17.5	25.5	1.7
O=C(CN1C(=O)/C(=C/c2ccccc2Cl)SC1=S)NC1CCS(=O)(=O)C1 (centres undefined)	0.1	-3.0	-13.7	4.3	39.2*	6.6
Nc1nc(Sc2c([N+](=O)[O-])cc(C(F)(F)F)cc2[N+](=O)[O-])n[nH]1	2.3	7.2	4.4	-2.3	39.5*	-5.9
COc1cc(-c2noc(C)c2/C=C/c2cccc([N+](=O)[O-])c2)cc(OC)c1OC	-0.5	-8.3	-27.5	1.4	-9.9	-11.6
COC/C=C/C1=CC2=CC(=O)C(C)(OC(=O)c3cccs3)C(=O)C2=CO1 (centres undefined)	42.1	.	.	.	.	.
O=c1c2cc(N3CCOCC3)ccc2[nH]c(=S)n1Cc1ccco1	9.2	90.7*	.	.	5.0	57.2*
CCN1CCN(C(CCc2ccccc2)C(=O)NC2CCCCC2)CC1 (centres undefined)	.	.	.	.	-11.3	.
CCN(Cc1ccncc1)C(=O)c1cc(COc2ccc(OC)cc2Cl)on1	-0.7	-10.7	-30.6	-7.8	-6.7	0.1
Cc1c(C(=O)Nc2ccc3c(c2)OCCO3)sc2ncnc(N3CCCCC3C)c12 (centres undefined)	-11.6	-11.2	-42.6	7.0	2.5	8.0
CCN=c1scc(C)n1/N=C/c1ccc(O)c(O)c1O	-33.5	82.1*	-14.1	23.5	19.7	26.8*
Cc1[nH]nc2c1C(c1ccsc1C)C(C#N)=C(N)O2 (centres undefined)	-11.9	2.3	1.2	0.5	1.1	2.9
CCN(CC)C(=O)c1ccc(Cc2cn(C)c3ccccc23)nc1	.	.	.	.	6.4	.
O=C(NCc1cccc(CNC(=O)c2ccco2)c1)c1ccco1	-0.6	-3.5	-0.7	-12.4	14.8	-5.7
O=C(CN1C(=O)S/C(=C/c2ccncc2)C1=O)N1CCOCC1	-9.5	0.0	-5.4	0.3	48.8*	-4.1
O=C(O)c1ccc(COc2ccc3ccccc3c2/C=C2/NC(=O)N(Cc3ccc(F)cc3)C2=O)cc1	.	18.3	-27.6	9.7	-9.4	14.5
COC(=O)C1=C(C(=O)OC)C(c2cc(Br)ccc2O)c2sc(=O)[nH]c2S1 (centres undefined)	-5.3	0.1	-8.2	-25.5	43.8*	-21.6
CCOC(=O)c1ccc(N2C(=O)C3C(/C=C/c4ccccc4)OC4(C(=O)c5ccccc5C4=O)C3C2=O)cc1 (centres undefined)	25.6	56.6	-25.4	30.8	-0.4	+
O=C(c1cnc(Cc2c[nH]c3ccccc23)c(I)c1)N1CCOCC1	.	.	.	.	-23.0	.
Cc1cc2nn(-c3ccc(F)cc3)nc2cc1N	0.9	-9.9	-6.5	27.3	-24.2	12.4
COc1cc(/C=C2\SC(=O)N(c3cccc(Cl)c3)C2=O)cc([N+](=O)[O-])c1O	.	.	-11.5	22.9	84.8*	.
O=[N+]([O-])c1ccc2[nH]cc(S(=O)(=O)N3CCN(c4cccc(Cl)c4)CC3)c2c1	16.4	-13.7	38.5*	-19.4	3.3	6.5

Screening results from PubChem BioAssay.
